Reference: ChEMBL document CHEMBL4480384, “Benzo[d]thiazol-2(3H)-ones as new potent selective CB2 agonists with anti-inflammatory properties” (Eur J Med Chem, 2019)
In brackets after ≈: the same amount, converted by molar mass.

What was measured:
[1] = target: T1, Cannabinoid receptor 2 (Homo sapiens, UniProt P34972); assay: Displacement of [3H]-CP-55940 from human CB2 receptor expressed in CHO cell membranes at 10 uM after 1 hr by beta-counting analysis
Procedure, shortened: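 Competition binding to hCB2-CHO membranes (40 μg) with [3H]-CP-55,940 1 nM in Tris-HCl/MgCl2/EDTA/0.5% BSA buffer, pH 7.4, 1 h at 30°C. Final DMSO was below 0.1%. Filtration on GF/B, then β-count; HU-210 10 µM defined nonspecific binding. Compounds were first screened at 10 μM.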

[2] = target: T1, Cannabinoid receptor 2; assay: Displacement of [3H]-CP-55940 from human CB2 receptor expressed in CHO cell membranes after 1 hr by beta-counting analysis
[3] = target: T2, Cannabinoid receptor 1 (Homo sapiens, UniProt P21554); assay: Displacement of [3H]-CP-55940 from human CB1 receptor expressed in CHO cell membranes after 1 hr by beta-counting analysis
T2 sequence (P21554 whole entry): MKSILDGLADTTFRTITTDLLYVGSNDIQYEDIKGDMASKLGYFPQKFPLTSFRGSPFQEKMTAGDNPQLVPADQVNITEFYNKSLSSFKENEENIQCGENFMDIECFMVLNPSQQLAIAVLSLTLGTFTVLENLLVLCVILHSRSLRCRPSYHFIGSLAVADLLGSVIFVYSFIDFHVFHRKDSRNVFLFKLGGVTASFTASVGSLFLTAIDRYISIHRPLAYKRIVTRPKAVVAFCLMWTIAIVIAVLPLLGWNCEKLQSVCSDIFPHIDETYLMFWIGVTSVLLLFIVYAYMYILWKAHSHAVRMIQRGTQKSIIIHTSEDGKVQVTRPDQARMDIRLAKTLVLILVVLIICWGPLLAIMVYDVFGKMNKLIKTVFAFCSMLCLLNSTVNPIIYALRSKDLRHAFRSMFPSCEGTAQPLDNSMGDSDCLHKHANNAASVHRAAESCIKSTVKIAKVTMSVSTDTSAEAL

[4] = species: Homo sapiens; assay: Selectivity index, ratio of Ki for human CB1 receptor expressed in CHO cell membranes to Ki for human CB2 receptor expressed in CHO cell membranes; type: cell-based
[5] = target: T1, Cannabinoid receptor 2; assay: Agonist activity at human CB2 receptor expressed in CHO cell membranes assessed as [35S]GTPgammaS binding after 1 hr by beta-counting analysis relative to control; type: functional
Procedure, shortened: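 Membranes from hCB2-CHO cells, 40 μg protein, in 50 mM Tris-HCl, 3 mM MgCl2, 1 mM EDTA, 100 mM NaCl, 0.1% BSA, pH 7.4, with 20 μM GDP. [35S]-GTPγS was 0.05 nM final, 1 h at 30°C. Filtration on GF/B, then β-counting. Nonspecific binding was set with 100 μM Gpp(NH)p.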

[6] = system: HT-29; assay: Cytotoxicity against human HT-29 cells at 10 uM after 72 hrs by MTS assay relative to control; type: cell-based; conditions: ht-29, 72 h
Procedure, shortened: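 HT29 cells were grown in DMEM-Glutamax with 10% FBS at 37°C and 5% CO2. They were seeded at 3000 cells/well in triplicate and allowed 24 h. Compounds were added at 10 μM with DMSO below 0.1%, for 72 h. Read-out was the MTS colorimetric test, given as % proliferation inhibition from ≥4 experiments in duplicate.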

[7] = target: T1, Cannabinoid receptor 2; assay: Agonist activity at human CB2 receptor expressed in CHO cell membranes assessed as [35S]GTPgammaS binding after 1 hr by beta-counting analysis; type: functional
[8] = system: Mus musculus; assay: Anti-inflammatory activity in C57BL6 mouse model of DSS-induced acute colitis assessed Sod2 mRNA expression at 10 mg/kg, ip measured on day 9 (reference value: 2 +/- 0.4 a.u.); type: functional
Procedure, shortened: (§1)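 Colons came from DSS-colitis C57BL6 mice dosed ip at 10 mg/kg daily in hydroxypropyl-β-cyclodextrin, or given vehicle. Total RNA was extracted and reverse-transcribed. Sod2 and iNos mRNA were measured by SYBR Green RT-qPCR against the PolR2A reference gene. Mean ± SEM, n = 10, Mann-Whitney U test.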

[9] = Efflux ratio of permeability in human Caco2 after 60 mins; type: ADME, cell-based; conditions: Caco-2
Procedure, shortened: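 Run by a contract lab. Compound incubated with the Caco-2 cell line at 37 °C, pH 6.5/7.4, sampled at 0 and 60 min. Apparent permeability measured A-B and B-A, and the efflux ratio taken as (B-A)/(A-B).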

[10] = system: Mus musculus; assay: Anti-inflammatory activity in C57BL6 mouse model of DSS-induced acute colitis assessed as body weight change at 10 mg/kg, ip measured on day 9 (reference value: 79.5 +/- 1.8%); type: functional
[11] = system: Mus musculus; assay: Anti-inflammatory activity in C57BL6 mouse model of DSS-induced acute colitis assessed iNos mRNA expression at 10 mg/kg, ip measured on day 9 (reference value: 1 +/- 0.2 a.u.); type: functional; procedure, shortened: as §1
[12] = system: Mus musculus; assay: Anti-inflammatory activity in C57BL6 mouse model of DSS-induced acute colitis assessed colon weight/size ratio at 10 mg/kg, ip measured on day 9 (reference value: 0.050 +/- 0.0014); type: functional
[13] = Intrinsic clearance in human liver microsomes at 0.1 mg/ml after 60 mins; type: ADME, Microsome; conditions: read-out: CLH
Procedure, shortened: (§2)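 Incubation with human liver microsomes at 0.1 mg/mL, 37°C, sampled at 0 and 60 min. Outputs were % remaining at 60 min, half-life and intrinsic clearance in μL/min/mg.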

[14] = Stability in human liver microsomes assessed as compound remaining at 0.1 mg/ml after 60 mins; type: ADME, Microsome; conditions: read-out: Stability; procedure, shortened: as §2
[15] = system: Mus musculus; assay: Anti-inflammatory activity in C57BL6 mouse model of DSS-induced acute colitis assessed reduction in MPO activity at 10 mg/kg, ip measured on day 9 relative to control; type: functional; conditions: 216 h
Procedure, shortened: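 DSS-colitis C57BL6 mice were dosed ip at 10 mg/kg daily in hydroxypropyl-β-cyclodextrin, against vehicle controls. Colon was homogenised in phosphate buffer pH 6.0 with 0.5% hexadecyltrimethyl ammonium, then sonicated and freeze-thawed. Supernatant was reacted with o-dianisidine 1 mg/ml and H2O2 0.0005%, and OD read at 450 nm. Results were normalised to Bradford protein; n = 10.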

[16] = Aqueous solubility of compound in pH 7.4 PBS after 24 hrs by shake-flask method; type: physicochemical
Procedure, shortened: (§3)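 Solubility was measured by shake-flask for 24 h at room temperature in PBS pH 7.4, simulated gastric fluid or simulated intestinal fluid.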

[17] = Protein binding in human plasma after 4 hrs by equilibrium dialysis method; type: ADME, cell-free; conditions: read-out: PPB (converted)
Procedure, shortened: (§4)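 Human plasma protein binding was measured by equilibrium dialysis, 4 h at 37°C. Both % bound and % recovery were reported.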

[18] = Aqueous solubility of compound in stimulated gastric fluid after 24 hrs by shake-flask method; type: physicochemical; conditions: simulated gastric fluid; procedure, shortened: as §3
[19] = Aqueous solubility of compound in stimulated intestinal fluid after 24 hrs by shake-flask method; type: physicochemical; conditions: simulated intestinal fluid; procedure, shortened: as §3
[20] = Permeability of the compound across basolateral side to apical side in human Caco2 after 60 mins; type: ADME, cell-based; conditions: Caco-2, read-out: permeability
Procedure, shortened: (§5)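 Caco-2 monolayers were dosed apical-to-basolateral and basolateral-to-apical, pH 6.5/7.4, at 37°C. Samples were taken at 0 and 60 min, and permeability reported in 10^-6 cm/s.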

[21] = Protein binding in human plasma assessed as drug recovery after 4 hrs by equilibrium dialysis method; type: ADME, cell-free; conditions: read-out: Drug recovery; procedure, shortened: as §4
[22] = Permeability of the compound across apical side to basolateral side in human Caco2 after 60 mins; type: ADME, cell-based; conditions: Caco-2, read-out: permeability; procedure, shortened: as §5
[23] = Half life in human liver microsomes at 0.1 mg/ml after 60 mins; type: ADME, Microsome; procedure, shortened: as §2
[24] = target: T2, Cannabinoid receptor 1; assay: Agonist activity at human CB1 receptor
[25] = target: T1, Cannabinoid receptor 2; assay: Agonist activity at human CB2 receptor

T1 sequence (P34972 whole entry): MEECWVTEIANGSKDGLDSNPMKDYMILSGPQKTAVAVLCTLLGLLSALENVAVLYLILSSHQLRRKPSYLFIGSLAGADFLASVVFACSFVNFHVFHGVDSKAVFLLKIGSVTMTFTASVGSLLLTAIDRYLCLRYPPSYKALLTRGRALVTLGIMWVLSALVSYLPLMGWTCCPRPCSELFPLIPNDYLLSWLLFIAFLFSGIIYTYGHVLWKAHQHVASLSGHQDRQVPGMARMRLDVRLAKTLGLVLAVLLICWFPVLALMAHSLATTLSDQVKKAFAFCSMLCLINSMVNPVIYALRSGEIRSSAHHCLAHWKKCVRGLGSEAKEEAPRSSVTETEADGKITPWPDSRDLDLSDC

Structure (SMILES)	inhibition [1] [%]	Ki [2] [nM]	Ki [3] [nM]	Ratio Ki [4]	other results
CCCCCn1c(=O)sc2cc(/C(=N\OC)C34CC5CC(CC(C5)C3)C4)ccc21	> 60	438	–	–	–
CCCCCn1c(=O)sc2cc(CC34CC5CC(CC(C5)C3)C4)ccc21	> 60	144	593	4	–
CCCC(C)(C)c1ccc2c(c1)OC(C)(C)[C@@H]1CC=C(C)C[C@@H]21	–	8	> 1000	> 125	–
CCCCCn1c(=O)sc2ccc(C(=O)C34CC5CC(CC(C5)C3)C4)cc21	> 60	526	–	–	–
CCCCCCn1c(=O)sc2cc(C(=O)C34CC5CC(CC(C5)C3)C4)ccc21	> 60	39	903	23	Emax [5]: 169%; Activity [6]: 0%; EC50 [7]: 32.8 nM
CCCCCn1c(=O)sc2ccc(C(=O)C3CCCCC3)cc21	> 60	> 1000	–	–	–
CCCCn1c(=O)sc2cc(C(=O)C34CC5CC(CC(C5)C3)C4)ccc21	> 60	26	780	30	Emax [5]: 152%; Activity [6]: 0%; EC50 [7]: 150 nM
CCCCCn1c(=O)oc2cc(C(=O)C3C(C)(C)C3(C)C)ccc21	> 60	> 1000	–	–	–
CC(Cn1c(=O)sc2cc(C(=O)C34CC5CC(CC(C5)C3)C4)ccc21)N(C)C (stereo not given)	> 60	506	–	–	–
CCCCCn1c(=O)sc2cc(/C(=N\O)C34CC5CC(CC(C5)C3)C4)ccc21	> 60	251	> 1000	> 4	–
CC(C)n1c(=O)sc2cc(C(=O)C34CC5CC(CC(C5)C3)C4)ccc21	> 60	281	> 1000	> 4	–
CCCCCn1c(=O)sc2ccc(C(=O)C3C(C)(C)C3(C)C)cc21	> 60	> 1000	–	–	–
CCCCCn1c(=O)sc2cc(C(=O)C3CCCC3)ccc21	> 60	210	> 1000	> 5	–
CCCCCn1c(=O)oc2cc(C(=O)C3CCCCC3)ccc21	> 60	> 1000	–	–	–
CCCCCn1c(=O)sc2cc(C(=O)c3ccccc3)ccc21	> 60	> 1000	–	–	–
CCCCCn1c(=O)sc2cc(NC(=O)C34CC5CC(CC(C5)C3)C4)ccc21	> 60	> 1000	–	–	–
CCCCCn1c(=O)oc2cc(C(=O)C34CC5CC(CC(C5)C3)C4)ccc21	> 60	> 1000	–	–	–
Cc1c(C(=O)c2cccc3ccccc23)c2cccc3c2n1[C@H](CN1CCOCC1)CO3	–	–	–	–	Emax [5]: 181%
CCCCCn1c(=O)sc2cc(C(O)C34CC5CC(CC(C5)C3)C4)ccc21 (stereo not given)	> 60	272	> 1000	> 4	–
CCCCCn1c(=O)sc2cc(C(=O)C34CC5CC(CC(C5)C3)C4)ccc21	> 60	13.5	627	46	Activity [8]: 1.2 a.u.; efflux ratio at 1 h [9]: 0.7; Activity [10]: 85.9%; Activity [11]: 0.4 a.u.; Ratio [12]: 0.044; microsomal CLint [13]: 146 µL/min/mg; Emax [5]: 157%; remaining at 1 h [14]: 43%; Activity [6]: 0%; inhibition in vivo at 10 mg/kg [15]: 43%; solubility thermodynamic at 24 h [16]: 1 µM (≈ 0.384 µg/mL); fraction unbound at 4 h [17]: 0.11; solubility thermodynamic at 24 h [18]: 183 µM (≈ 70.3 µg/mL); solubility thermodynamic at 24 h [19]: 107 µM (≈ 41.2 µg/mL); EC50 [7]: 41.9 nM; Papp B→A at 1 h [20]: 1.3 ×10⁻⁶ cm/s; recovery at 4 h [21]: 100%; Papp A→B at 1 h [22]: 1.8 ×10⁻⁶ cm/s; half-life [23]: 48 min
CCCCCn1c(=O)sc2cc(C(=O)C3C(C)(C)C3(C)C)ccc21	> 60	> 1000	–	–	–
CCS(=O)(=O)Nc1ccc2c(c1)nc(C(C)(C)C)n2CC1CCC(F)(F)CC1	–	–	–	–	Ki [24]: 11.7 nM; Ki [25]: 0.87 nM
CCCCCn1c(=O)sc2cc(C(=O)C3CCCCC3)ccc21	> 60	49.5	> 1000	> 20	Emax [5]: 178%; Activity [6]: 67%; EC50 [7]: 41.5 nM
CC(C)(C)NC(=O)c1nn(-c2ccc(F)cc2F)c2c1[C@H]1CC[C@@H]2C1 [TEDALINAB]	–	–	–	–	Ki [24]: 985 nM; Ki [25]: 11.8 nM
CCCCCn1c(=O)sc2cc(C(OC)C34CC5CC(CC(C5)C3)C4)ccc21 (stereo not given)	> 60	344	> 1000	> 3	–
CCCCCn1c(=O)sc2cc(C(=O)NC34CC5CC(CC(C5)C3)C4)ccc21	> 60	> 1000	–	–	–
